From ChEMBL document CHEMBL1795212, “Synthesis and in vitro antimalarial activity of tetraoxane-amine/amide conjugates” (Eur J Med Chem, 2011)

Key:
[1] = system: Plasmodium falciparum; test: Antimalarial activity against Plasmodium falciparum W2 assessed as plasmodial LDH activity after 72 hrs; type: functional, organism-based
Method in brief: (§1)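 P. falciparum D6 (chloroquine-sensitive) and W2 (chloroquine-resistant) clones screened in vitro alongside Vero cytotoxicity, up to a highest concentration of 12.5; IC50 determined.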

[2] = Selectivity index, IC50 for african green monkey Vero cells to IC50 for Plasmodium falciparum D6; type: functional
Method in brief: (§2)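 Selectivity index is the cytotoxicity IC50 in Vero cells divided by the antimalarial IC50 against the stated P. falciparum clone (D6 or W2).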

[3] = Selectivity index, IC50 for african green monkey Vero cells to IC50 for Plasmodium falciparum W2; type: functional; method in brief: as §2
[4] = system: Vero; test: Cytotoxicity against african green monkey Vero cells at 12.5 uM; type: cell-based; conditions: chlorocebus sabaeus
Method in brief: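 Mammalian kidney Vero cells screened in vitro for cytotoxicity, in parallel with the antimalarial screen, up to a highest concentration of 12.5.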

[5] = system: Plasmodium falciparum; test: Antimalarial activity against Plasmodium falciparum D6 assessed as plasmodial LDH activity after 72 hrs; type: functional, organism-based; method in brief: as §1
[6] = Plasmodium falciparum, W2, 72 h, read-out: IC50
[7] = Plasmodium falciparum, D6, 72 h, read-out: IC50

| Compound | IC50 [1, 6] | Ratio IC50 [2] | Ratio IC50 [3] | Activity [4] | IC50 [5, 7] | IC50 [1] | IC50 [5] |
| --- | --- | --- | --- | --- | --- | --- | --- |
| Cc1ccc(C2OOC(c3ccc(C(=O)NCCNc4ccnc5cc(Cl)ccc45)cc3)OO2)cc1 (stereo not drawn) | 1500 nM | >8.5 | >6.3 | Non-toxic | 1100 nM |  |  |
| Cc1ccc(C2OOC(c3ccc(C=O)cc3)OO2)cc1 (stereo not drawn) |  |  |  | Non-toxic |  | Not Active | Not Active |
| Cc1ccc(C2OOC(c3ccc(/C=N/C4CCCCC4)cc3)OO2)cc1 (stereo not drawn) | 1850 nM | >6.8 | >7 | Non-toxic | 1900 nM |  |  |
| CCN(CC)CCCC(C)Nc1ccnc2cc(Cl)ccc12 (stereo not drawn) [CHLOROQUINE] |  |  |  | Non-toxic |  |  |  |
| Cc1cccc(C2OOC(c3ccc(C=O)cc3)OO2)c1 (stereo not drawn) |  |  |  | Non-toxic |  | Not Active | Not Active |
| CCc1ccc(C2OOC(c3ccc(CO)cc3)OO2)cc1 (stereo not drawn) | 1090 nM | 9.9 | 14.4 | Non-toxic | 1580 nM |  |  |
| CC(C)c1ccc(C2OOC(c3ccc(CO)cc3)OO2)cc1 (stereo not drawn) | 1890 nM | >7.4 | >7.9 | Non-toxic | 2020 nM |  |  |
| Cc1ccc(C2OOC(c3ccc(C(=O)NCCCCCCO)cc3)OO2)cc1 (stereo not drawn) |  |  |  | Non-toxic |  | Not Active | Not Active |
| Cc1ccc(C2OOC(c3ccc(COS(C)(=O)=O)cc3)OO2)cc1 (stereo not drawn) | 8180 nM | >1.7 | >1.6 | Non-toxic | 7640 nM |  |  |
| Cc1ccc(C2OOC(c3ccc(C(=O)NCCCCCCCN)cc3)OO2)cc1 (stereo not drawn) | 4660 nM | >2.2 | >2.4 | Non-toxic | 5130 nM |  |  |
| Cc1ccc(C2OOC(c3ccc(C(=O)NCCc4ccccc4)cc3)OO2)cc1 (stereo not drawn) | 2090 nM | >4.3 | >5.6 | Non-toxic | 2710 nM |  |  |
| Cc1ccc(C2OOC(c3ccc(CNc4c(C)cccc4C)cc3)OO2)cc1 (stereo not drawn) | 1450 nM | >8.2 | >8.4 | Non-toxic | 1480 nM |  |  |
| Cc1ccc(C2OOC(c3ccc(CNc4ccc(Br)cc4)cc3)OO2)cc1 (stereo not drawn) | 4970 nM | >1.4 | >2.2 | Non-toxic | 7690 nM |  |  |
| Cc1ccc(C2OOC(c3ccc(C(=O)NC4CCCCC4)cc3)OO2)cc1 (stereo not drawn) | 2860 nM | >2.8 | >4.3 | Non-toxic | 4430 nM |  |  |
| Cc1ccc(C2OOC(c3ccc(CNc4ccc(O)cc4)cc3)OO2)cc1 (stereo not drawn) | 7110 nM | >1.8 | >1.8 | Non-toxic | 6320 nM |  |  |
| Cc1ccc(C2OOC(c3ccc(CNc4ccccc4F)cc3)OO2)cc1 (stereo not drawn) | 1830 nM | >6.6 | >6.8 | Non-toxic | 1880 nM |  |  |
| Cc1ccc(C2OOC(c3ccc(C(=O)NCCCNc4ccnc5cc(Cl)ccc45)cc3)OO2)cc1 (stereo not drawn) | 2110 nM | >7.7 | >4.3 | Non-toxic | 1190 nM |  |  |
| CCCNC(=O)c1ccc(C2OOC(c3ccc(C)cc3)OO2)cc1 (stereo not drawn) | 13900 nM | >3.4 | >1 | Non-toxic | 8730 nM |  |  |
| CCCCNC(=O)c1ccc(C2OOC(c3ccc(C)cc3)OO2)cc1 (stereo not drawn) |  |  |  | Non-toxic |  | Not Active | Not Active |
| CC(C)c1ccc(C2OOC(c3ccc(C=O)cc3)OO2)cc1 (stereo not drawn) | 3110 nM | >2.2 | >4.9 | Non-toxic | 6990 nM |  |  |
| CCc1ccc(C2OOC(c3ccc(COS(C)(=O)=O)cc3)OO2)cc1 (stereo not drawn) | 3940 nM | >2.5 | >3.2 | Non-toxic | 4990 nM |  |  |
| Cc1ccc(C2OOC(c3ccc(CNc4ccccc4)cc3)OO2)cc1 (stereo not drawn) | 1590 nM | >7.1 | >8.2 | Non-toxic | 1840 nM |  |  |
| Cc1ccc(C2OOC(c3ccc(C(=O)O)cc3)OO2)cc1 (stereo not drawn) | 9260 nM | >1.5 | >1.7 | Non-toxic | 10600 nM |  |  |
| CCCCNC(=O)c1ccc(C2OOC(c3ccc(CC)cc3)OO2)cc1 (stereo not drawn) | 6990 nM | >1.9 | >1.8 | Non-toxic | 6730 nM |  |  |
